Assay [1] relates to Candida albicans. Kind of assay: Antifungal activity against Candida albicans ATCC 90028 at 2 ug/ml after 48 hrs relative to control. In kind it is functional. An outline of the steps:
(§1)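 Planktonic broth microdilution per M27-A3 in MOPS-buffered RPMI 1640 (pH 7.0), final inoculum 1.8×10^3 cells/mL, compounds 0.0313–16 µg/mL from 1600 µg/mL stocks in ethanol or DMSO. Incubated at 35°C without agitation; OD405 read at 18 and 48 h. % inhibition was derived from test, sterility (no inoculum) and solvent growth-control wells. Amphotericin B at 0.5 µg/mL served as the 100% control.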

Assay [2] concerns Candida albicans. Kind of assay: Antifungal activity against Candida albicans ATCC 90028 assessed as metabolic activity at 80 ug/ml after 48 hrs in presence of 5 ug/ml fluconazol by XTT assay relative to control.
For assay [3], the system named is Candida albicans. Kind of assay: Synergistic antifungal activity against Candida albicans ATCC 90028 at 40 ug/ml after 48 hrs in presence of 40 ug/ml fluconazol by checkerboard assay relative to control. Format: functional. To be noted: ATCC 90028, 48 h, read-out: GI. An outline of the steps: (§2)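 Checkerboard in C. albicans ATCC 90028, inoculum prepared per CLSI M27-A3 in RPMI. Fluconazole serially diluted 80-1.25 µg/mL across the plate against the partner compound at 80-1.25 µg/mL final. Incubated 48 h at 35°C. Metabolic activity read by XTT reduction at 475 nm (660 nm reference), given as % of the untreated growth control.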

Assay [4] concerns Candida albicans. Kind of assay: Antifungal activity against Candida albicans ATCC 90028 assessed as metabolic activity at 40 ug/ml after 48 hrs in presence of 80 ug/ml fluconazol by XTT assay relative to control.
Assay [5] concerns Candida albicans. Kind of assay: Antifungal activity against Candida albicans ATCC 90028 assessed as inhibition of metabolic activity at 2.5 ug/ml after 48 hrs in presence of 20 ug/ml fluconazol by XTT assay relative to control. In kind it is functional. To be noted: values are per cent of control. The method, boiled down:
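C. albicans ATCC 90028 in checkerboard: fluconazole serial dilutions (80-1.25 µg/mL) crossed with tetrazole (80-1.25 µg/mL final), M27-A3 inoculum in RPMI 1640, 35°C for 48 h. Metabolic activity measured by XTT reduction, read at 475 nm (660 nm reference). Activity expressed relative to untreated growth control absorbance.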

Assay [6] relates to Candida albicans. Kind of assay: Antifungal activity against Candida albicans ATCC 90028 at 8 ug/ml after 18 hrs relative to control. Format: functional. An outline of the steps: as §1
In assay [7] the test system is Candida albicans. Kind of assay: Antifungal activity against Candida albicans ATCC 90028 at 0.25 ug/ml after 48 hrs relative to control. Format: functional. An outline of the steps: (§3)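 Fluconazole (water stock, diluted in RPMI 1640) tested by CLSI M27-A3 broth microdilution against C. albicans ATCC 90028. Inoculum 1.8×10^3 cells/mL in RPMI 1640 buffered with MOPS, pH 7.0. Incubation at 35°C without agitation, read at 18 and 48 h. Growth by OD405 and visually; inhibition % calculated against solvent growth-control wells after subtracting sterility-control wells.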

Assay [8] has as its system Candida albicans. Kind of assay: Synergistic antifungal activity against Candida albicans ATCC 90028 at 20 ug/ml after 48 hrs in presence of 10 ug/ml fluconazol by checkerboard assay relative to control. Format: functional. An outline of the steps: as §2
For assay [9], the system named is Candida albicans. Kind of assay: Antifungal activity against Candida albicans ATCC 90028 assessed as metabolic activity at 40 ug/ml after 48 hrs in presence of 5 ug/ml fluconazol by XTT assay relative to control.
Assay [10] relates to Candida albicans. Kind of assay: Antifungal activity against Candida albicans ATCC 90028 assessed as metabolic activity at 40 ug/ml after 48 hrs in presence of 20 ug/ml fluconazol by XTT assay relative to control. On the technique in general: Tetrazolium assays rely on reduction of a dye to a coloured formazan, in cell work by metabolically active cells.
The subject of assay [11] is Candida albicans. Kind of assay: Synergistic antifungal activity against Candida albicans ATCC 90028 at 2.5 ug/ml after 48 hrs in presence of 10 ug/ml fluconazol by checkerboard assay relative to control. Format: functional. The method, boiled down: (§4)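 Checkerboard microdilution (M27-A3) on C. albicans ATCC 90028 in RPMI 1640: fluconazole (80-1.25 µg/mL) crossed with tetrazole (80-1.25 µg/mL final), incubated at 35°C for 48 h. Growth by OD405 at 18 and 48 h, endpoint taken as 100% inhibition. FIC index = sum of the two agents' FICs; <1 synergism, >1 antagonism.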

The subject of assay [12] is Candida albicans. Kind of assay: Antifungal activity against Candida albicans ATCC 90028 assessed as inhibition of metabolic activity at 5 ug/ml after 48 hrs in presence of 40 ug/ml fluconazol by XTT assay relative to control. In kind it is functional. The settings on record: values are per cent of control. An outline of the steps:
(§5)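 Checkerboard against strain ATCC 90028, inoculum per M27-A3: fluconazole 80-1.25 µg/mL on one axis, tetrazole 80-1.25 µg/mL on the other. Plates at 35°C for 48 h, then XTT metabolic reduction read at 475 nm (660 nm reference). Activity is the drop in mean absorbance against untreated growth control. FICs and their summed FIC index are taken at 50% reduction in metabolic activity.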

Assay [13] deals with Candida albicans. Kind of assay: Antifungal activity against Candida albicans ATCC 90028 at 1 ug/ml after 18 hrs relative to control. Format: functional. An outline of the steps:
as §1

Assay [14] has as its system Candida albicans. Kind of assay: Antifungal activity against Candida albicans ATCC 90028 assessed as metabolic activity at 40 ug/ml after 48 hrs in presence of 1.25 ug/ml fluconazol by XTT assay relative to control.
Assay [15] deals with Candida albicans. Kind of assay: Antifungal activity against Candida albicans ATCC 90028 assessed as FIC at 80 ug/ml in presence of fluconazol after 48 hrs by checkerboard-based XTT assay. In kind it is functional. The method, boiled down: as §5
The test system of assay [16] is Candida albicans. Kind of assay: Antifungal activity against Candida albicans ATCC 90028 at 1 ug/ml after 48 hrs relative to control. In kind it is functional. An outline of the steps:
as §1

Assay [17] deals with Candida albicans. Kind of assay: Antifungal activity against Candida albicans ATCC 90028 assessed as inhibition of metabolic activity at 1.25 ug/ml after 48 hrs in presence of 10 ug/ml fluconazol by XTT assay relative to control. In kind it is functional. The settings on record: values are per cent of control. An outline of the steps:
as §5

The test system of assay [18] is Candida albicans. Kind of assay: Antifungal activity against Candida albicans ATCC 90028 at 4 ug/ml after 18 hrs relative to control. In kind it is functional. The method, boiled down: as §1
The test system of assay [19] is Candida albicans. Kind of assay: Antifungal activity against Candida albicans ATCC 90028 at 0.125 ug/ml after 18 hrs relative to control. In kind it is functional. The method, boiled down:
as §1

The subject of assay [20] is Candida albicans. Kind of assay: Antifungal activity against Candida albicans ATCC 90028 at 0.25 ug/ml after 18 hrs relative to control. Format: functional. An outline of the steps:
as §3

For assay [21], the system named is Candida albicans. Kind of assay: Synergistic antifungal activity against Candida albicans ATCC 90028 at 2.5 ug/ml after 48 hrs in presence of 20 ug/ml fluconazol by checkerboard assay relative to control. Format: functional. An outline of the steps: as §4
Assay [22] relates to Candida albicans. Kind of assay: Antifungal activity against Candida albicans ATCC 90028 assessed as inhibition of metabolic activity at 10 ug/ml after 48 hrs in presence of 1.25 ug/ml fluconazol by XTT assay relative to control. In kind it is functional. The settings on record: values are per cent of control. The method, boiled down: as §5
The test system of assay [23] is Candida albicans. Kind of assay: Synergistic antifungal activity against Candida albicans ATCC 90028 at 20 ug/ml after 48 hrs in presence of 40 ug/ml fluconazol by checkerboard assay relative to control. In kind it is functional. An outline of the steps:
as §2

Where only a bound is given, the exact number is not on record here.

Three compounds from ChEMBL document CHEMBL4145471, “New 1,5 and 2,5-disubstituted tetrazoles-dependent activity towards surface barrier of Candida albicans” (Eur J Med Chem, 2018) can be followed below.

As a reminder, the residual activity is the signal under treatment as a percentage of the control signal.

For `CCOC(=O)CCn1nnc(-c2ccccc2)n1`, the Activity is on record as 99.7% in assay [1]; 99.01% in assay [6]; 98.7% in assay [7]; 85.06% in assay [13]; 97.51% in assay [16]; 99.96% in assay [18]. Also, the Activity in [19] worked out at 99.13%; in assay [20], 98.4%. The Metabolic activity in assay [2] was 100%; in [4], 55.99%; in [9], 100%; in assay [10], 54.82%; in assay [14] it was 66.6%. Besides, in [3], the inhibition of growth at 40 µg/mL amounted to 99.5%. Also, the residual activity worked out at 67.39% in assay [5], 94.92% in [12], 74.44% in [17] and 90.58% in [22]. Besides, the “growth inhibition (GI)” value in assay [8] is on record as 99.52%; in assay [11] it was 99.49%; in assay [21] it was 99.52%; in assay [23], 99.29%. In addition, the FIC in assay [15] is over 5.

Take `Cc1ccc(-c2nnn(CCCN3CCOCC3)n2)cc1`: the Activity in [1] is 98.3%; in [6], 99.97%; in [7], 98.68%; in assay [13] it was 57.6%; in assay [16], 96.58%; in assay [18], 99.75%. Further, the Activity in [19] is 99.57%; in assay [20], 98.25%. In addition, the Metabolic activity came to 100% in assay [2]; 66.33% in [4]; 100% in [9]; 54.14% in [10]; 40.06% in assay [14]. In addition, in [3], the inhibition of growth at 40 µg/mL is 99.5%. Moreover, the residual activity in assay [5] is given as 86.25%; in assay [12] it was 100%; in assay [17], 100%; in assay [22], 100%. In addition, the “growth inhibition (GI)” value in assay [8] is recorded as 99.32%; in assay [11], 99.09%; in assay [21], 98.82%; in assay [23], 98.99%. In assay [15], the FIC is over 1.25.

Consider `ClCCCn1nnnc1-c1ccccc1Cl`, for which the Activity in assay [1] is listed as 99.14%; in assay [6] it was 99.44%; in assay [7] it was 99.62%; in [13], 93.49%; in [16] it was 98.22%; in assay [18], 99.62%. The figures for the Activity in [19] and in assay [20] were 100% and 99.96%, respectively. Also, the Metabolic activity in [2] amounted to 100%; in assay [4] it was 63.62%; in assay [9], 100%; in assay [10], 74.1%; in assay [14] it was 13.59%. For the same compound, the inhibition of growth at 40 µg/mL in [3] is 99.4%. Further, the residual activity in assay [5] came out at 68.53%; in assay [12] it was 86.34%; in assay [17] it was 62.08%; in assay [22], 73.65%. Also, the “growth inhibition (GI)” value in assay [8] amounted to 99.73%; in assay [11] it was 99.75%; in [21], 99.53%; in assay [23], 99.34%. Besides, the FIC in [15] was over 5.
